# Where two headings read alike, the source gives them in different places.
# How the values were obtained:
# pFGFR2α = settings: based on in vivo experiments; no reference given; cited from earlier work
# [1] = test system: patients with advanced malignancies; settings: monotherapy, parts 1 and 2; cited from earlier work
# advanced malignancies = settings: monotherapy, cited from earlier work
# advanced solid tumors = assay: Investigator-assessed tumor response per RECIST v1.1, FIGHT-101 part 3; format: in vivo, human
# phosphorylated FGFR2α = phosphorylated FGFR2α (Homo sapiens, UniProt P21802); format: cell-based
# How it was run: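 Patients take oral pemigatinib once daily on 21-day cycles, continuous or intermittent, with combination therapy (e.g. i.v. docetaxel 75 mg/m² q3w, i.v. pembrolizumab 200 mg q3w). Steady-state trough is cycle 1 day 14, 0-24 h. Values are mean (SE) inhibition.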
# [2] = test system: patients with advanced solid tumor malignancies; assay: Safety and tolerability; format: in vivo, human
# How it was run: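 Patients are ≥18 years with solid tumors that progressed after ≥1 prior line. They self-administer oral pemigatinib 9, 13.5 or 20 mg q.d. on 21-day cycles, continuous or intermittent, combined with chemotherapy, trastuzumab or anti-PD-1 antibody until progression or toxicity. Interruption and dose adjustment are allowed. AE frequency, duration and severity are summarized descriptively for patients receiving ≥1 dose.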
# [3] = both the 9-mg and 13.5-mg doses of pemigatinib
# phosphorylated FGFR2α, sequence (P21802 431-767 limits assumed): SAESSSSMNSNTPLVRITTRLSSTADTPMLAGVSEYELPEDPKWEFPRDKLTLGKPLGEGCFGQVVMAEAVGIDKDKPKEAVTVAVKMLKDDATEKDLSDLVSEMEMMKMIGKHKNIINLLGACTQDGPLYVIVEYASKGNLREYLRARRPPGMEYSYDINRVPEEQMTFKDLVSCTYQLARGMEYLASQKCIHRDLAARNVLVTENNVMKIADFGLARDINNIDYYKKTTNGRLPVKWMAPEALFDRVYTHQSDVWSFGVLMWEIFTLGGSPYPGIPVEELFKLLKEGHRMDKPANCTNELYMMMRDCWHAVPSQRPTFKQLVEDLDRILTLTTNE
compound,measurement,setting,value
CCN1C(=O)N(c2c(F)c(OC)cc(OC)c2F)Cc2cnc3[nH]c(CN4CCOCC4)cc3c21 [pemigatinib],IC50,pFGFR2α,22.6 nM
same,"Alopecia, patients",[1],31.3%
same,"Diarrhea, patients",[1],32.0%
same,"Dose reductions, patients",[1],4.6%
same,"Dry mouth, patients",[1],38.3%
same,"Fatigue, patients",[1],39.1%
same,"Hyperphosphatemia, patients",[1],75.0%
same,Patients who discontinued pemigatinib because of TEAEs,[1],10.2%
same,"Pemigatinib interruption used to manage TEAEs, patients",[1],51.6%
same,"Stomatitis, patients",[1],34.4%
same,Patients with partial responses (PRs),advanced malignancies; 128 patients in parts 1 or 2,9.4%
same,ORR among patients with FGFR mutations,advanced malignancies; parts 1 or 2,23.1%
same,ORR among patients with FGFR rearrangements,advanced malignancies; parts 1 or 2,25.0%
pemigatinib + docetaxel [Pemi/doc],ORR (95% CI),advanced solid tumors; pemigatinib 13.5 mg ID,14.3%
same,"DOR, individual responder","advanced solid tumors; urothelial tract/bladder cancer, FGF10 amplification",12.5 months
same,Inhibition of FGFR2α phosphorylation at trough of steady state,phosphorylated FGFR2α; [3],exceeded 50%
same,Alopecia (TEAE),[2]; pemigatinib 13.5 mg ID,3 (42.9) n (%)
same,Anemia (TEAE),[2]; pemigatinib 13.5 mg ID,4 (57.1) n (%)
same,Constipation (TEAE),[2]; pemigatinib 13.5 mg ID,3 (42.9) n (%)
same,Dehydration (TEAE),[2]; pemigatinib 13.5 mg ID,5 (71.4) n (%)
same,Diarrhea (TEAE),[2]; pemigatinib 13.5 mg ID,6 (85.7) n (%)
same,"Diarrhea TEAE, patients",[2]; pemigatinib 13.5 mg ID,85.7%
same,"Dose interruptions because of TEAEs, patients",[2]; pemigatinib 13.5 mg ID,42.9%
same,Dysgeusia (TEAE),[2]; pemigatinib 13.5 mg ID,3 (42.9) n (%)
same,Fatigue (TEAE),[2]; pemigatinib 13.5 mg ID,6 (85.7) n (%)
same,"Fatigue TEAE, patients",[2]; pemigatinib 13.5 mg ID,85.7%
same,Hyperphosphatemia (TEAE),[2]; pemigatinib 13.5 mg ID,6 (85.7) n (%)
same,"Hyperphosphatemia TEAE, patients",[2]; pemigatinib 13.5 mg ID,85.7%
same,Nausea (TEAE),[2]; pemigatinib 13.5 mg ID,4 (57.1) n (%)
same,Neutropenia (TEAE),[2]; pemigatinib 13.5 mg ID,3 (42.9) n (%)
same,"Stomatitis TEAE, patients",[2]; pemigatinib 13.5 mg ID,28.6%
same,"TEAEs related to the combination partner, patients",[2]; pemigatinib 13.5 mg ID,71.4%
same,Taste disorder (TEAE),[2]; pemigatinib 13.5 mg ID,3 (42.9) n (%)
same,Vomiting (TEAE),[2]; pemigatinib 13.5 mg ID,3 (42.9) n (%)
same,Weight decreased (TEAE),[2]; pemigatinib 13.5 mg ID,3 (42.9) n (%)
pemigatinib + gemcitabine + cisplatin [Pemi/gem/cis],ORR (95% CI),advanced solid tumors; Total (all pemigatinib doses),37.5%
same,"DOR, individual responder","advanced solid tumors; pemigatinib 13.5 mg ID, anal cancer, no detectable FGF/FGFR alterations",5.8 months
same,"DOR, individual responder","advanced solid tumors; pemigatinib 13.5 mg ID, ovarian cancer, no detectable FGF/FGFR alterations",6.6 months
same,Inhibition of FGFR2α phosphorylation at trough of steady state,phosphorylated FGFR2α; pemigatinib 13.5 mg ID,31%
same,Alanine aminotransferase increased (TEAE),[2]; Total (all pemigatinib doses),4 (50.0) n (%)
same,"Alopecia TEAE, patients",[2]; Total (all pemigatinib doses),12.5%
same,Anemia (TEAE),[2]; Total (all pemigatinib doses),8 (100.0) n (%)
same,Aspartate aminotransferase increased (TEAE),[2]; Total (all pemigatinib doses),4 (50.0) n (%)
same,Blood creatinine increased (TEAE),[2]; Total (all pemigatinib doses),5 (62.5) n (%)
same,Constipation (TEAE),[2]; Total (all pemigatinib doses),5 (62.5) n (%)
same,Dehydration (TEAE),[2]; Total (all pemigatinib doses),3 (37.5) n (%)
same,Diarrhea (TEAE),[2]; Total (all pemigatinib doses),4 (50.0) n (%)
same,Dizziness (TEAE),[2]; Total (all pemigatinib doses),3 (37.5) n (%)
same,"Dose interruptions because of TEAEs, patients",[2]; Total (all pemigatinib doses),87.5%
same,"Dose reductions because of TEAEs, patients",[2]; Total (all pemigatinib doses),12.5%
same,Dry mouth (TEAE),[2]; Total (all pemigatinib doses),3 (37.5) n (%)
same,Fatigue (TEAE),[2]; Total (all pemigatinib doses),5 (62.5) n (%)
same,Hyperphosphatemia (TEAE),[2]; Total (all pemigatinib doses),4 (50.0) n (%)
same,"Hyperphosphatemia TEAE, patients",[2]; Total (all pemigatinib doses),50.0%
same,Hypokalemia (TEAE),[2]; Total (all pemigatinib doses),3 (37.5) n (%)
same,Hyponatremia (TEAE),[2]; Total (all pemigatinib doses),4 (50.0) n (%)
same,Nausea (TEAE),[2]; Total (all pemigatinib doses),5 (62.5) n (%)
same,Neutropenia (TEAE),[2]; Total (all pemigatinib doses),4 (50.0) n (%)
same,"Pemigatinib-related TEAEs, patients",[2]; Total (all pemigatinib doses),87.5%
same,Stomatitis (TEAE),[2]; Total (all pemigatinib doses),3 (37.5) n (%)
same,"TEAEs related to the combination partner, patients",[2]; Total (all pemigatinib doses),100.0%
same,Thrombocytopenia (TEAE),[2]; Total (all pemigatinib doses),5 (62.5) n (%)
same,Vomiting (TEAE),[2]; Total (all pemigatinib doses),3 (37.5) n (%)
same,White blood cell count decreased (TEAE),[2]; Total (all pemigatinib doses),4 (50.0) n (%)
same,"Anemia TEAE, patients",[2]; pemigatinib 13.5 mg ID,100.0%
pemigatinib + pembrolizumab [Pemi/pembro],ORR (95% CI),advanced solid tumors; Total (all pemigatinib doses),26.9%
same,"DOR, individual responder","advanced solid tumors; pemigatinib 13.5 mg ID, urothelial tract/bladder cancer, FGFR3 p.S249C mutation",50.3 months
same,Inhibition of FGFR2α phosphorylation at trough of steady state,phosphorylated FGFR2α; [3],exceeded 50%
same,Alanine aminotransferase increased (TEAE),[2]; Total (all pemigatinib doses),8 (30.8) n (%)
same,Alopecia (TEAE),[2]; Total (all pemigatinib doses),11 (42.3) n (%)
same,Anemia (TEAE),[2]; Total (all pemigatinib doses),12 (46.2) n (%)
same,Aspartate aminotransferase increased (TEAE),[2]; Total (all pemigatinib doses),8 (30.8) n (%)
same,Decreased appetite (TEAE),[2]; Total (all pemigatinib doses),11 (42.3) n (%)
same,Diarrhea (TEAE),[2]; Total (all pemigatinib doses),12 (46.2) n (%)
same,"Dose interruptions because of TEAEs, patients",[2]; Total (all pemigatinib doses),57.7%
same,"Dose reductions because of TEAEs, patients",[2]; Total (all pemigatinib doses),7.7%
same,Dry eye (TEAE),[2]; Total (all pemigatinib doses),8 (30.8) n (%)
same,Dry mouth (TEAE),[2]; Total (all pemigatinib doses),9 (34.6) n (%)
same,"Fatigue TEAE, patients",[2]; Total (all pemigatinib doses),26.9%
same,Hyperphosphatemia (TEAE),[2]; Total (all pemigatinib doses),19 (73.1) n (%)
same,"Pemigatinib-related TEAEs, patients",[2]; Total (all pemigatinib doses),88.5%
same,Stomatitis (TEAE),[2]; Total (all pemigatinib doses),9 (34.6) n (%)
same,"TEAEs related to the combination partner, patients",[2]; Total (all pemigatinib doses),69.2%
same,"Alopecia TEAE, patients",[2]; pemigatinib 13.5 mg CD,55.6%
same,"Dry mouth TEAE, patients",[2]; pemigatinib 13.5 mg CD,55.6%
same,"Hyperphosphatemia TEAE, patients",[2]; pemigatinib 13.5 mg CD,55.6%
same,"Hyperphosphatemia TEAE, patients",[2]; pemigatinib 13.5 mg ID,78.6%
pemigatinib + retifanlimab [Pemi/reti],ORR (95% CI),advanced solid tumors; Total (all pemigatinib doses),11.1%
same,"DOR, individual responder","advanced solid tumors; pemigatinib 13.5 mg CD, ovarian cancer, no detectable FGF/FGFR alterations",4.2 months
same,"DOR, individual responder","advanced solid tumors; pemigatinib 13.5 mg CD, urothelial cancer, FGF3/4/19 amplification",8.3 months
same,Alopecia (TEAE),[2]; Total (all pemigatinib doses),6 (33.3) n (%)
same,Dehydration (TEAE),[2]; Total (all pemigatinib doses),8 (44.4) n (%)
same,Diarrhea (TEAE),[2]; Total (all pemigatinib doses),7 (38.9) n (%)
same,Dry mouth (TEAE),[2]; Total (all pemigatinib doses),9 (50.0) n (%)
same,Fatigue (TEAE),[2]; Total (all pemigatinib doses),11 (61.1) n (%)
same,Hyperphosphatemia (TEAE),[2]; Total (all pemigatinib doses),11 (61.1) n (%)
same,"Hyperphosphatemia TEAE, patients",[2]; Total (all pemigatinib doses),61.1%
same,Hypomagnesemia (TEAE),[2]; Total (all pemigatinib doses),6 (33.3) n (%)
same,"Pemigatinib-related TEAEs, patients",[2]; Total (all pemigatinib doses),94.4%
same,Stomatitis (TEAE),[2]; Total (all pemigatinib doses),12 (66.7) n (%)
same,"Stomatitis TEAE, patients",[2]; Total (all pemigatinib doses),66.7%
same,"TEAEs related to the combination partner, patients",[2]; Total (all pemigatinib doses),88.9%
same,"Stomatitis TEAE, patients",[2]; pemigatinib 13.5 mg CD,77.8%
pemigatinib + trastuzumab [Pemi/tras],ORR (95% CI),advanced solid tumors; pemigatinib 13.5 mg ID,0%
same,Inhibition of FGFR2α phosphorylation at trough of steady state,phosphorylated FGFR2α; [3],exceeded 50%
same,Alopecia (TEAE),[2]; pemigatinib 13.5 mg ID,5 (83.3) n (%)
same,"Alopecia TEAE, patients",[2]; pemigatinib 13.5 mg ID,83.3%
same,Anemia (TEAE),[2]; pemigatinib 13.5 mg ID,2 (33.3) n (%)
same,Constipation (TEAE),[2]; pemigatinib 13.5 mg ID,2 (33.3) n (%)
same,Cough (TEAE),[2]; pemigatinib 13.5 mg ID,4 (66.7) n (%)
same,Decreased appetite (TEAE),[2]; pemigatinib 13.5 mg ID,3 (50.0) n (%)
same,Diarrhea (TEAE),[2]; pemigatinib 13.5 mg ID,3 (50.0) n (%)
same,Dry eye (TEAE),[2]; pemigatinib 13.5 mg ID,2 (33.3) n (%)
same,Dry mouth (TEAE),[2]; pemigatinib 13.5 mg ID,4 (66.7) n (%)
same,Dyspepsia (TEAE),[2]; pemigatinib 13.5 mg ID,2 (33.3) n (%)
same,Dyspnea (TEAE),[2]; pemigatinib 13.5 mg ID,2 (33.3) n (%)
same,Epistaxis (TEAE),[2]; pemigatinib 13.5 mg ID,2 (33.3) n (%)
same,Fatigue (TEAE),[2]; pemigatinib 13.5 mg ID,2 (33.3) n (%)
same,"Fatigue TEAE, patients",[2]; pemigatinib 13.5 mg ID,33.3%
same,Headache (TEAE),[2]; pemigatinib 13.5 mg ID,2 (33.3) n (%)
same,Hyperphosphatemia (TEAE),[2]; pemigatinib 13.5 mg ID,5 (83.3) n (%)
same,"Hyperphosphatemia TEAE, patients",[2]; pemigatinib 13.5 mg ID,83.3%
same,Nausea (TEAE),[2]; pemigatinib 13.5 mg ID,2 (33.3) n (%)
same,"Pemigatinib-related TEAEs, patients",[2]; pemigatinib 13.5 mg ID,83.3%
same,Pyrexia (TEAE),[2]; pemigatinib 13.5 mg ID,2 (33.3) n (%)
same,Sinusitis (TEAE),[2]; pemigatinib 13.5 mg ID,3 (50.0) n (%)
same,Stomatitis (TEAE),[2]; pemigatinib 13.5 mg ID,2 (33.3) n (%)
same,"TEAEs related to the combination partner, patients",[2]; pemigatinib 13.5 mg ID,50.0%
same,Taste disorder (TEAE),[2]; pemigatinib 13.5 mg ID,2 (33.3) n (%)
same,Upper respiratory tract infection (TEAE),[2]; pemigatinib 13.5 mg ID,2 (33.3) n (%)

# Source: paper PMC11295983 (ESMO Open, 2024)
